Screening data: PubChem BioAssay, Broad Institute
Hits are enriched below; roughly 2.3% of the tested compounds scored in any of these assays.
PAX8 reporter: PAX8 transcriptional activity inhibition. actives 1.2% (n = 360,000). RMG-I TPO-luciferase reporter, SteadyGlo, 24 h. inhibition, % at 12.6 µM. AID 652154;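 active = mean replicate inhibition at least 60% with every replicate also reaching 60%; inconclusive = only one of the two criteria is met; inactive = mean below 60% and not all replicates reaching 60%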;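 also: luciferase light reporting Pax8 driven TPO promoter activity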
FN deposit inh: fibronectin deposition inhibition; inhibition, % at 12.6 µM; AH1F fibroblasts, Alexa488-fibronectin deposition fluorescence, overnight; actives 0.086% (n = 350,000); AID 743247;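 active = mean inhibition across replicates of 30% or more, regardless of how many single replicates reach that level; inconclusive = mean under 30% yet at least half of replicates reach 30%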
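Assay system: AH1F fibroblasts assembling fluorescent fibronectin matrix; Amount: 10000 AH1F cells per well; Buffer or medium: DMEM, 2% serum; Probe or stimulus: Alexa488-fibronectin, 24 nM final in well; Doses: single compound dose, delivered by pin transfer; Incubation: 1 h adhesion, overnight exposure; Measured by: fluorescence 485/525 nm; Read-out: fibronectin deposition inhibition.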
HIV Env fusion: blocks HIV Env-driven cell-cell fusion; HeLa-JRFL Env/CEM21 cell fusion, luciferase; inhibition, % at 12.3 µM; actives 1.1% (n = 360,000); AID 651610;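 active = mean replicate inhibition score of at least 50 and every replicate individually at or above 50; inconclusive = only one of the two criteria met; inactive = mean below 50 and not all replicates reaching 50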
PGC1a acetyl inh: PGC1a acetylation modulation, inhibitor mode. inhibition, % at 15.6 µM. AID 651687. actives 0.17% (n = 350,000). U2OS PGC1a acetylation, AlphaScreen anti-acetyl-lysine; with virally co-expressed GCN5 acetyltransferase;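 active = every replicate shows inhibition of at least 40%; inconclusive = mean inhibition at least 40% but some replicate below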
EWS-Fli block: EWS/Fli transcriptional activity inhibition; A673 NR0B1-luciferase reporter, viability-normalised; inhibition, % at 12.6 µM; actives 0.67% (n = 350,000); AID 651661;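 active = mean inhibition of at least 50% after viability correction, with every replicate also passing that limit; inconclusive = mean reaches 50% but only one of two replicates passes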;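 also: firefly luciferase signal divided by Alamar Blue viability fluorescence both relative to DMSO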
CFTR F508del cor: CFTR F508del correction in bronchial cells. CFBE cells, YFP halide quenching; stimulated with forskolin plus potentiator P3; % fluorescence drop versus neutral controls. activity (quench increase), % at 7.58 µM. actives 0.36% (n = 350,000);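 active = mean added fluorescence quench of at least 8% versus neutral control, with both replicates also reaching 8%; inconclusive = only one of the mean or replicate conditions met; inactive = mean below 8% and not both replicates reaching 8%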;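 also: cells transiently co-express mutant CFTR-F508del with the halide-sensitive YFP; corrector assay measuring rescue of mutant channel to the surface after 24 h compound exposure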
Of the large screens only hits and unclear results are named; the others gave an inactive call; [ ] = remark or other dose.

COc1ccc(S(=O)(=O)Nc2ccc3c(c2)CC(=O)N([C@@H](C)CO)C[C@H](C)[C@@H](CN(C)Cc2ccc(-c4ccccc4)cc2)O3)cc1	PAX8 reporter inconclusive (no result: FN deposit inh)
COc1cccc(C#Cc2ccc([C@@H]3[C@@H](CO)N(C(=O)C4CCC4)[C@H]3C#N)cc2)c1	PAX8 reporter 70
CCCOc1ccc2[nH]c(C(=O)N/N=C/c3cc(OC)c(OC)c(OC)c3)cc2c1	PAX8 reporter 91 (no result: PGC1a acetyl inh)
COCC#Cc1ccc2c(c1)O[C@H](CN(C)S(=O)(=O)c1cccc(OC)c1)[C@H](C)CN([C@@H](C)CO)S2(=O)=O	none (no result: CFTR F508del cor)
COCC(=O)N(C)C[C@@H]1Oc2ncc(C#C[C@H](C)O)cc2C(=O)N([C@@H](C)CO)C[C@H]1C	none (no result: PAX8 reporter)
c1ccc(CSc2nnc([C@@H]3CCCN3)o2)cc1	HIV Env fusion 94 (no result: PAX8 reporter, PGC1a acetyl inh, EWS-Fli block, CFTR F508del cor)
O=C1N[C@H](Cc2ccccc2)COCc2cn(nn2)CC[C@@H]1Cc1ccc(Cl)cc1	none (no result: PAX8 reporter, HIV Env fusion, PGC1a acetyl inh, EWS-Fli block, CFTR F508del cor)
CN1c2ccc(C3=CCCCC3)cc2[C@H]2[C@H](CCN2C(=O)NC2CCCCC2)[C@@H]1CO	PAX8 reporter 77 (no result: HIV Env fusion)
O=C(C[C@H]1CC[C@H]2[C@@H](COC[C@H](O)CN2Cc2cccc(C(F)(F)F)c2)O1)NCc1ccc(Cl)cc1	PAX8 reporter 70
C[C@@H]1CN([C@@H](C)CO)C(=O)c2cc(NC(=O)Nc3ccc4c(c3)OCO4)ccc2O[C@@H](C)CCCCO[C@@H]1CN(C)Cc1ccc(C(F)(F)F)cc1	none (no result: FN deposit inh)
CN1CCN(C(=O)C[C@H]2CC[C@@H]3[C@H](COC[C@H](O)CN3C(=O)C3CCOCC3)O2)CC1	none
COC(=O)CN1C(c2cccc(Cl)c2)=Nc2ccc(Cl)cc2C1c1ccccc1 (stereo unspecified)	HIV Env fusion 56 (no result: PGC1a acetyl inh, CFTR F508del cor)
Cc1sc2nc(CSCC(=O)Nc3c(F)cccc3F)[nH]c(=O)c2c1C	none (no result: HIV Env fusion)
CC(=O)N(C)C[C@@H]1Oc2ncc(-c3cncnc3)cc2C(=O)N([C@@H](C)CO)C[C@H]1C	none (no result: PAX8 reporter, FN deposit inh)
CCC(=O)NC(c1ccc(C)cc1)c1ccc2cccnc2c1O (stereo unspecified)	PAX8 reporter 92, CFTR F508del cor 11
COC(=O)c1c(-c2ccc(C)cc2)csc1NC(=O)c1c(-c2ccccc2)noc1C	CFTR F508del cor 8.5 (no result: PGC1a acetyl inh)
O=C(C[C@@H]1C/C=C/CC[C@H](Cc2ccc(F)cc2)C(=O)OC[C@@H](Cc2ccccc2)NC1=O)N[C@H](CO)Cc1ccccc1	PAX8 reporter 103, EWS-Fli block inconclusive
Cc1ccc(C(O)c2ncc(-c3cccc4ccccc34)[nH]2)cc1F (stereo unspecified)	FN deposit inh 30
CCCCNC(=O)C(=O)Nc1ccc2c(c1)N(S(=O)(=O)c1cccs1)CCC2	CFTR F508del cor 11 (no result: PGC1a acetyl inh)
O=C(CCNS(=O)(=O)c1ccccc1)N1CCCCCC1	none (no result: EWS-Fli block)
O=C(O)CCNc1ccc(NCCC(=O)O)c2c1C(=O)c1ccccc1C2=O	none (no result: PGC1a acetyl inh)
COc1cccc(S(=O)(=O)N(C)C[C@@H]2Oc3cc(C4=CCCCC4)ccc3S(=O)(=O)N([C@@H](C)CO)C[C@@H]2C)c1	PAX8 reporter inconclusive, HIV Env fusion 55[16.7 µM] (no result: FN deposit inh)
O=C(CSc1nc2ccccc2c(=O)n1-c1ccccc1)NCc1ccc2c(c1)OCO2	HIV Env fusion 80 (no result: PAX8 reporter, EWS-Fli block, CFTR F508del cor)
C[C@@H]1CN([C@H](C)CO)C(=O)c2cc(NC(=O)Nc3ccccc3)ccc2O[C@@H]1CN(C)S(=O)(=O)c1ccccc1	HIV Env fusion 75[16.7 µM] (no result: FN deposit inh)
CCC(=O)Nc1ccc2c(c1)OC[C@H](C)N(CC1CCCCC1)C[C@H](C)[C@@H](OC)CN(C)C2=O	HIV Env fusion 87[16.7 µM]
COc1cc(/C=C/C(=O)N2CCC=CC2=O)cc(OC)c1OC	PAX8 reporter 105, EWS-Fli block 70 (no result: PGC1a acetyl inh)
OC[C@@H]1CC[C@@H]2O[C@H](CCc3ccc(C#CCc4ccccc4)cc3)[C@@H](n3cc(-c4ccccc4)nn3)C[C@@H]2O1	PAX8 reporter 72 (no result: FN deposit inh, HIV Env fusion)
C[C@H]1CN([C@@H](C)CO)C(=O)c2cccc(NC(=O)Nc3ccc4c(c3)OCO4)c2O[C@H]1CN(C)C(=O)Nc1cccc2ccccc12	none (no result: FN deposit inh)
COc1cc2c3c([nH]c2cc1F)C(=O)NCC3	HIV Env fusion 59 (no result: PGC1a acetyl inh)
O=C1CCCCn2cc(nn2)COC[C@@H](c2ccccc2)N1	none (no result: PAX8 reporter, HIV Env fusion, PGC1a acetyl inh, EWS-Fli block, CFTR F508del cor)
CC(=O)c1ccc(S(=O)(=O)Nc2cccc(-c3ccc4nncn4n3)c2)cc1	none (no result: PGC1a acetyl inh, EWS-Fli block, CFTR F508del cor)
Cc1ccc(-n2nnnc2SCC(=O)c2c(N)n(CC(C)C)c(=O)n(C)c2=O)cc1	HIV Env fusion 58.9 (no result: PAX8 reporter, FN deposit inh, EWS-Fli block, CFTR F508del cor)
C/C(N)=C(/C#N)C(=O)CSc1nc2ccccc2c(=O)n1Cc1ccc(C)cc1	none
O=C(c1cccc(S(=O)(=O)NCc2ccccc2)c1)N1CCN(c2ccc(F)cc2)CC1	none
COc1ccc(C(=O)c2cc(OC)c(OC)c(OC)c2)cc1OC	CFTR F508del cor 13
Cn1nc(C(C)(C)C)cc1NC(=O)C1(C)CCN1C(=O)Cc1ccc(-c2ccccc2)cc1 (stereo unspecified)	HIV Env fusion 61.6
OCCOCCn1c(CCNc2nc(-c3ccc(Cl)cc3)cs2)nc2cc(Cl)c(Cl)cc21	HIV Env fusion 81 (no result: PGC1a acetyl inh)
CC(C)(C)OC(=O)CC[C@@H](C(=O)N1CCN(C(=O)OC(C)(C)C)CC1)n1cc(C(Cc2ccc(O)cc2)NC(=O)OC(C)(C)C)nn1 (stereo partly specified)	HIV Env fusion 61.7 (no result: PGC1a acetyl inh)
O=C1C=CC(=O)C(CNc2ccc(C(=O)OCc3ccccc3)cc2)=C1	EWS-Fli block 59
COc1ccc2c3c(n(C)c2c1)[C@@H](CO)N(C(=O)Nc1ccc(F)cc1)CC31CCN(C(=O)CC2CC2)CC1	none (no result: PAX8 reporter, FN deposit inh, HIV Env fusion)
CCC(=O)Nc1ccc2c(c1)OC[C@@H](C)N(Cc1cccnc1)C[C@H](C)[C@@H](OC)CN(C)C2=O	none (no result: HIV Env fusion)
O=C(Cc1ccccc1)N1CC[C@@H]2[C@H]1c1cc(-c3ccccc3)ccc1N[C@@H]2CO	PAX8 reporter 62 (no result: HIV Env fusion)
CC(C)(C)OC(=O)NCCCCCNC(=O)c1ncn(Cc2ccccc2)c1C(=O)NCCCCCNC(=O)OC(C)(C)C	PAX8 reporter 75
CCCNC(=O)Nc1ccc2c(c1)OC[C@@H](C)N(C(C)=O)C[C@@H](C)[C@H](OC)CN(C)C2=O	none (no result: PAX8 reporter, HIV Env fusion, EWS-Fli block)
